This note sets out measurements from ChEMBL document CHEMBL5257059, “Pyridine-Based 1,2,4-Triazolo-Tethered Indole Conjugates Potentially Affecting TNKS and PI3K in Colorectal Cancer” (ACS Med Chem Lett, 2023).

Assay [1] in a line: Antiproliferative activity against human Tera-1 cells assessed as inhibition of cell growth incubated for 24 hrs by MTT assay. Format: functional, cell-based. The following applies: Tera-1, 24 h.
Assay [2] concerns the target Phosphatidylinositol 3-kinase regulatory subunit alpha (Homo sapiens) (UniProt P27986). Briefly: Inhibition of PI3K-P85 phosphorylation in human HT-29 cells at 4 uM incubated for 72 hrs by Western blot analysis. The format is cell-based.
In assay [3] the test system is HT-29. Briefly: Induction of cell cycle arrest in human HT-29 cells assessed as accumulation of cells at G2/M phase at 4 uM incubated for 24 hrs by RNase/PI staining based flow cytometry analysis (reference value: 23.695 %). Format: functional.
Assay [4] concerns the target 182 kDa tankyrase-1-binding protein (Homo sapiens) (UniProt Q9C0C2). Briefly: Inhibition of TAB-182 phosphorylation in human HT-29 cells at 4 uM incubated for 72 hrs by Western blot analysis. Format: cell-based.
For the next assay, the system named is A 172. Briefly: Antiproliferative activity against human A-172 cells assessed as inhibition of cell growth incubated for 24 hrs by MTT assay. The following applies: A 172, 24 h. The format is functional, cell-based.
In assay [5] the test system is HT-29. The experiment in a line: Antiproliferative activity against human HT-29 cells assessed as inhibition of cell growth incubated for 24 hrs by MTT assay. Format: functional, cell-based. Conditions: HT-29, 24 h.
The subject of assay [6] is HT-29. Briefly: Downregulation of TAB-182 protein expression in human HT-29 cells at 4 uM by immunostaining based confocal microscopic analysis. The format is functional, cell-based.
Another assay has as its system DLD-1. Briefly: Antiproliferative activity against human DLD-1 cells assessed as inhibition of cell growth incubated for 24 hrs by MTT assay. The format is functional, cell-based. Conditions: DLD-1, 24 h.
Assay [7] deals with HT-29. The experiment in a line: Inhibition of nuclear translocation of NFkappaB in human HT-29 cells assessed as reduction in NFkappaB expression in nucleus by immunofluorescence based confocal microscopic analysis. Format: functional, cell-based. Put shortly: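 HT-29 colon cancer cells were treated with test compounds, then immunostained for NF-κB and co-stained for F-actin. Nuclear NF-κB signal was read by immunofluorescence imaging.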

Assay [8] concerns HT-29. Briefly: Inhibition of phosphorylated GSK-3beta protein expression in human HT-29 cells at 4 uM incubated for 72 hrs by Western blot analysis. Format: functional, cell-based.
The next assay has as its system A549. The experiment in a line: Antiproliferative activity against human A549 cells assessed as inhibition of cell growth incubated for 24 hrs by MTT assay. The format is functional, cell-based. Conditions: A549, 24 h.
The subject of another assay is Caco-2. Briefly: Antiproliferative activity against human Caco-2 cells assessed as inhibition of cell growth incubated for 24 hrs by MTT assay. Format: functional, cell-based. The following applies: Caco-2, 24 h.
The test system of assay [9] is HT-29. Briefly: Cytotoxicity against human HT-29 cells assessed as damage of actin filament by F-actin/phalloidin red staining based confocal microscopic analysis. Format: functional, cell-based. Put shortly:
(§1)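 HT-29 cells were stained for F-actin with Phalloidin Red alongside immunofluorescent staining of PI3K-p85 (or NF-κB), then examined by fluorescence imaging for actin-filament integrity and p85 signal.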

The test system of assay [10] is HT-29. The experiment in a line: Downregulation of PI3K-p85 expression in human HT-29 cells by immunofluorescence based confocal microscopic analysis. Format: functional, cell-based. Put shortly: as §1
Assay [11] has as its system HT-29. The experiment in a line: Induction of apoptosis in human HT29 cells assessed as increase in early apoptotic cells at 1 uM incubated for 24 hrs by annexin V/PI staining based flow cytometry analysis. Format: functional, cell-based. Put shortly: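 Annexin/PI double staining of HT-29 cells after 24 h exposure at 1, 2 or 4 μM. Flow cytometry gated early apoptotic, late apoptotic and necrotic populations, reported as % of cells. Comparison to untreated control used two-way ANOVA followed by Tukey's post hoc analysis.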

Assay [12] deals with T1, Catenin beta-1 (Homo sapiens) (UniProt P35222).
T1 sequence (whole entry): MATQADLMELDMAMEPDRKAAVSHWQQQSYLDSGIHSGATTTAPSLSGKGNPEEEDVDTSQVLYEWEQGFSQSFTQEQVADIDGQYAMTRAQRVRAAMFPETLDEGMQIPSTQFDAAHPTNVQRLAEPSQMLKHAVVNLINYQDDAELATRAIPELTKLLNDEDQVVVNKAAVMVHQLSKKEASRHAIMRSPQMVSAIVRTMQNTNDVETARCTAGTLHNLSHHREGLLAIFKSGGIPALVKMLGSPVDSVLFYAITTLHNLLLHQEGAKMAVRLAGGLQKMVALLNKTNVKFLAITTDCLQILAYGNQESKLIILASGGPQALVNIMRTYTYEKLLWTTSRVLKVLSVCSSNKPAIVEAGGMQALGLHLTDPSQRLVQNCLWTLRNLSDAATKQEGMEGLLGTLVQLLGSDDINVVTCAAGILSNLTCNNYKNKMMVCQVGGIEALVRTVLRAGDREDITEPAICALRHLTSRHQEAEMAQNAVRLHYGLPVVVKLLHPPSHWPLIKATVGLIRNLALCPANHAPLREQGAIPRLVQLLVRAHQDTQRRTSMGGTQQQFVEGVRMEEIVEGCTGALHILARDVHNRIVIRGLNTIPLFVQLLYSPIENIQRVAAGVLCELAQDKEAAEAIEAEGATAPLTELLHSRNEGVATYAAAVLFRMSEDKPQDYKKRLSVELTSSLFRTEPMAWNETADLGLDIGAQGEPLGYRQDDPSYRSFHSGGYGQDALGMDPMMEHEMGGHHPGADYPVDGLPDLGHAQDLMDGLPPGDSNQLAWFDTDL
Briefly: Inhibition of beta-catenin phosphorylation in human HT-29 cells at 1 uM incubated for 72 hrs by Western blot analysis. Format: cell-based.

The subject of assay [13] is HT-29. The experiment in a line: Inhibition of TAB-182 protein expression in human HT-29 cells at 1 uM incubated for 72 hrs by Western blot analysis. The format is functional, cell-based.
The subject of assay [14] is HT-29. Briefly: Inhibition of beta-actin protein expression in human HT-29 cells at 1 uM incubated for 72 hrs by Western blot analysis. The format is functional, cell-based.
Assay [15] has as its system HT-29. The experiment in a line: Inhibition of AKT protein expression in human HT-29 cells at 1 uM incubated for 72 hrs by Western blot analysis. Format: functional, cell-based.
The target of assay [16] is Glycogen synthase kinase-3 beta (Homo sapiens) (UniProt P49841). The experiment in a line: Inhibition of GSK3beta phosphorylation in human HT-29 cells at 1 uM incubated for 72 hrs by Western blot analysis. The format is cell-based.
The subject of assay [17] is HT-29. Briefly: Inhibition of phosphorylated GSK-3beta protein expression in human HT-29 cells at 1 uM incubated for 72 hrs by Western blot analysis. The format is functional, cell-based.
Assay [18] concerns HT-29. The experiment in a line: Inhibition of phosphorylated PI3K-p85 protein expression in human HT-29 cells at 2 uM incubated for 72 hrs by Western blot analysis. The format is functional, cell-based.
In assay [19] the target is T1, Catenin beta-1 (Homo sapiens). Briefly: Inhibition of beta-catenin phosphorylation in human HT-29 cells at 2 uM incubated for 72 hrs by Western blot analysis. The format is cell-based.
Assay [20] relates to HT-29. Briefly: Inhibition of AXIN-2 protein expression in human HT-29 cells at 2 uM incubated for 72 hrs by Western blot analysis. Format: functional, cell-based.
The test system of assay [21] is HT-29. Briefly: Induction of mitochondrial ROS generation in human HT-29 cells at 2 uM by MitoSOX red dye based flow cytometry analysis. The format is functional, cell-based. Put shortly: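 Mitochondrial superoxide in HT-29 cells was read with the mitochondria-localizing MitoSOX Red probe after treatment at 1, 2 or 4 μM. Flow cytometry histograms were acquired on 10,000 cells, and results were expressed as mean fluorescence intensity. Versus control, significance was tested by one-way ANOVA with Tukey's post hoc test.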

The subject of assay [22] is HT-29. The experiment in a line: Inhibition of TAB-182 protein expression in human HT-29 cells at 2 uM incubated for 72 hrs by Western blot analysis. Format: functional, cell-based.
Assay [23] concerns HT-29. The experiment in a line: Downregulation of TAB-182 protein expression in human HT-29 cells at 2 uM by immunostaining based confocal microscopic analysis. The format is functional, cell-based.

Each structure is given as a SMILES string. Active and inactive are the calls of the source. The calls are words filed in the database; no cut-off is given here.

Chain of Phosphatidylinositol 3-kinase regulatory subunit alpha (Homo sapiens) (P27986 whole entry): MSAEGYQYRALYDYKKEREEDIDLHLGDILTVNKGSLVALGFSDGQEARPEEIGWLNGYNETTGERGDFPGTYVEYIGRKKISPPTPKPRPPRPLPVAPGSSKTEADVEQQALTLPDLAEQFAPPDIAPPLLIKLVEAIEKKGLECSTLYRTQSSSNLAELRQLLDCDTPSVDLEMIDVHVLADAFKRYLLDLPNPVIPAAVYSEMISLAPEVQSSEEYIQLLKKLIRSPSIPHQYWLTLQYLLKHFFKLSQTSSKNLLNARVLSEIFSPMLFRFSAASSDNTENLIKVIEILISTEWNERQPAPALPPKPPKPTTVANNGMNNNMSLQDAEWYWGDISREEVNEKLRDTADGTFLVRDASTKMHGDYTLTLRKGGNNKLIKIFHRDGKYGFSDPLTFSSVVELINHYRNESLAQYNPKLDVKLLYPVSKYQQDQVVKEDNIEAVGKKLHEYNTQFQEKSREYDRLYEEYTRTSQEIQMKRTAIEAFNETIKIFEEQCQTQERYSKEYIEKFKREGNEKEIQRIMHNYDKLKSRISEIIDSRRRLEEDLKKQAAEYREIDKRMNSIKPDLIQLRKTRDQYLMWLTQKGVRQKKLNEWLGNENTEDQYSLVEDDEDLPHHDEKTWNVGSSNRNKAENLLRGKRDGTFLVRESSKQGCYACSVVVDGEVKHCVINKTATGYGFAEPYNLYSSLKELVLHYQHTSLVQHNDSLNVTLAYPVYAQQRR
Chain of 182 kDa tankyrase-1-binding protein (Homo sapiens) (Q9C0C2 whole entry): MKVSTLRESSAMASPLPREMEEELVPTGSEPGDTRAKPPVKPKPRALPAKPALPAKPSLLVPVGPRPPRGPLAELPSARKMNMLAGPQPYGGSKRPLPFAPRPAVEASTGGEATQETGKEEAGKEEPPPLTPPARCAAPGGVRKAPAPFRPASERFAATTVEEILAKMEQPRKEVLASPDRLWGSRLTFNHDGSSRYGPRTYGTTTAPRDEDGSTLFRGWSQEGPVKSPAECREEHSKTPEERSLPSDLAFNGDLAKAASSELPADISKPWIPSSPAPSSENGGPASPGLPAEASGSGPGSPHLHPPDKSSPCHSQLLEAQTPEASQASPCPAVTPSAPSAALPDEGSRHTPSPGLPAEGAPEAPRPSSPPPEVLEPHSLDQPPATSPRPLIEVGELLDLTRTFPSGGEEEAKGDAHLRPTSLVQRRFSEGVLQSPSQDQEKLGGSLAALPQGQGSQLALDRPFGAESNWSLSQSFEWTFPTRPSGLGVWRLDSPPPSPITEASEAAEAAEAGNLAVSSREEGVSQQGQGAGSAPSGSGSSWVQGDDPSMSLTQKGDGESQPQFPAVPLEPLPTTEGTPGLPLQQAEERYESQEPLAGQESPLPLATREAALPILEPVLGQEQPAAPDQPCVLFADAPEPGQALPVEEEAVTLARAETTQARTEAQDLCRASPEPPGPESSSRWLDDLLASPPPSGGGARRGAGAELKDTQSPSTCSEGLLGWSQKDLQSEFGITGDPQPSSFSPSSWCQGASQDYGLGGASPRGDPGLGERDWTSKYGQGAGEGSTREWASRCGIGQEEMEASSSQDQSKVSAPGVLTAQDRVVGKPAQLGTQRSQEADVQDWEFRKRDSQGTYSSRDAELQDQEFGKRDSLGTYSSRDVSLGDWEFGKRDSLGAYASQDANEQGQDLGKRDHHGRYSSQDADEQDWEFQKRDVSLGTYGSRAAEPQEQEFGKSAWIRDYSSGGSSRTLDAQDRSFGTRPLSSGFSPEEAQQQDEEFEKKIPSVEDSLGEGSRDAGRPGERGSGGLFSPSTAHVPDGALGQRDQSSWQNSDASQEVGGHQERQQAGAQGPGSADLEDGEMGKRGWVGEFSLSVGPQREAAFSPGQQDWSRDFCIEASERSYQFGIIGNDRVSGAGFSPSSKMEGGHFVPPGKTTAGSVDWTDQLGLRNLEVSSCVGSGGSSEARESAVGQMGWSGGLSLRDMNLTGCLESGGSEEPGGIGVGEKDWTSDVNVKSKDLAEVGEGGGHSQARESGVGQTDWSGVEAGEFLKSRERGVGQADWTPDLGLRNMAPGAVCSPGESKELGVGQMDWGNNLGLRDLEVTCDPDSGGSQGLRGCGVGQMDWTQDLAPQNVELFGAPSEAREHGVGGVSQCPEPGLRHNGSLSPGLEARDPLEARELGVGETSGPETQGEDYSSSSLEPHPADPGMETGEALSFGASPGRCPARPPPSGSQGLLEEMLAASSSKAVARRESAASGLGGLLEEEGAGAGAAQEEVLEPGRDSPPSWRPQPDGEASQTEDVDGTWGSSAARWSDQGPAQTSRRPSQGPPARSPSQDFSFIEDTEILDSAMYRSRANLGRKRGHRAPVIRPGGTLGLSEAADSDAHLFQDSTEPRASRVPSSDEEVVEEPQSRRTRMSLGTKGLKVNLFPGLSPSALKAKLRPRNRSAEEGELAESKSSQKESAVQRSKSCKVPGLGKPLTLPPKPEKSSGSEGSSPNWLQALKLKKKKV
Chain of Glycogen synthase kinase-3 beta (Homo sapiens) (P49841 whole entry, looked up): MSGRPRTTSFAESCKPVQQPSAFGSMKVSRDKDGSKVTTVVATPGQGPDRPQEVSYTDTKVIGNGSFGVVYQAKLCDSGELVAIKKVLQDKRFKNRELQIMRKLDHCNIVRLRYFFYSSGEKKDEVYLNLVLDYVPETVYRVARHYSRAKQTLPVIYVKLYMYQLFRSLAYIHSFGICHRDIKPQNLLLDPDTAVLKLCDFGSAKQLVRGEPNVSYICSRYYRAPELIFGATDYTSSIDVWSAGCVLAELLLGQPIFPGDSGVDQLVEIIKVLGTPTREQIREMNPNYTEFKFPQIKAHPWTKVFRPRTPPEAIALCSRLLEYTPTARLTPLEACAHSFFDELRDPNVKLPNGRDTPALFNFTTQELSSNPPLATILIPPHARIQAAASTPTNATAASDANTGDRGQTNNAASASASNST

On to `COc1cccc(-n2c(SCCc3c[nH]c4ccccc34)nnc2-c2ccncc2)c1`, for which the half-maximal inhibitory concentration (IC50) amounted to 19.4 µM in assay [1]; 26.8 µM with A 172; 3.6 µM in the assay on HT-29 [5]; 9.3 µM in the assay on DLD-1; 25.1 µM in the assay with A549; 15.5 µM with Caco-2. The inhibition entry (in [2]; in assay [4]; in the assay with HT-29 [7]; in the assay on HT-29 [8]) was “Active” in each case. The Activity in the assay on HT-29 [3] was found to be 22.943%. In addition, the result in the assay with HT-29 [6], in the assay on HT-29 [9] and in the assay on HT-29 [10] was Active.
Regarding `COc1ccc(-n2c(SCCc3c[nH]c4ccccc34)nnc2-c2ccncc2)cc1`, the IC50 in [1] turned out to be 4.3 µM; in the assay with A 172 it was 9 µM; in the assay on HT-29 [5], 1 µM; in the assay on DLD-1, 7 µM; in the assay with A549 it was 6.7 µM; in the assay on Caco-2, 3.9 µM. Moreover, the result in the assay on HT-29 [11], in the assay on HT-29 [9] and in the assay on HT-29 [10] was Active. Also, the inhibition result (in assay [12]; in the assay with HT-29 [13]; in the assay on HT-29 [14]; in the assay with HT-29 [15]; in assay [16]; with HT-29 [7]) was “Active” each time. The inhibition result in the assay on HT-29 [17] is “Active”.
`Fc1ccccc1-n1c(SCCc2c[nH]c3ccccc23)nnc1-c1ccncc1`: the 50% inhibitory concentration (IC50) in assay [1] was found to be 10.5 µM; in the assay on A 172, 9.5 µM; in the assay with HT-29 [5], 2.4 µM; in the assay with DLD-1, 7 µM; with A549, 5.3 µM; with Caco-2, 9.1 µM. The inhibition entry (with HT-29 [18]; in [19]; in the assay on HT-29 [20]; in the assay with HT-29 [7]; in the assay on HT-29 [22]) was “Active” throughout. Also, the outcome in the assay with HT-29 [21], in the assay on HT-29 [9], in the assay on HT-29 [23] and with HT-29 [10] was Active.
